# Bioassay records deposited in PubChem by Johns Hopkins Ion Channel Center.
# TRPC4 PAM – allosteric potentiators of mouse TRPC4 channel. HEK293 TRPC4beta/mu-opioid, DAMGO EC20, Fluo-4 Ca2+ flux; hits give high values. hit rate 0.42% among 310,000. B-score at 10 µM. Q9QUQ5;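 active = B-score of calcium response area above 5 SD of library B-scores, with initial fluorescence ratio within 5 SD of library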;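 note: B-score of integrated fluorescence ratio over time as area under calcium response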
# TRPC6 inh – mouse TRPC6 channel inhibition | Q61143 | HEK293-TRPC6, membrane potential dye, ACh-evoked depolarization; hits give low values | B-score at 10 µM | hit rate 1.1% among 310,000 | AID 2553;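 active = B-score under library mean minus 3 SD, initial fluorescence not abnormally high, positive integrated signal ratio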;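 note: B-score derived from integrated fluorescence ratio over the kinetic read; more negative B-score means stronger inhibition of depolarization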
# TRPC4 inh – TRPC4 (mouse) channel inhibition; HEK293 TRPC4beta/mu-opioid, DAMGO-evoked Fluo4 calcium flux; hits give low values; B-score at 10 µM; hit rate 0.39% among 300,000;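 active = B-score over 3 SD under the library average, no early fluorescence shift, positive overall ratio signal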
#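 material = TRPC4beta/mu-opioid receptor HEK293 cell line | probe or stimulus = sequential submaximal and maximal DAMGO stimulation | compound dosing = one concentration per compound | measured by = Fluo4 Ca2+ flux fluorescence | evaluation = integrated fluorescence ratio relative to baseline, converted to per-well B score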
# TRPC4 agonist – opens the mouse TRPC4 cation channel | HEK293 TRPC4beta/mu-opioid, Fluo4 calcium fluorescence; hits give high values | B-score at 10 µM | Q9QUQ5 | hit rate 0.49% among 310,000;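 active = B-score above 5 SD of library B-scores, and initial fluorescence ratio not above library mean plus 5 SD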;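 note: positive B-score marks a calcium rise read as TRPC4 activation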
#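 Assay system: HEK293 stable line with TRPC4beta plus mu-opioid receptor. Times: dye 45 min RT, read 110 s. Measured by: kinetic Fluo4 calcium fluorescence. Measure: B score of integrated ratio. Controls: assay buffer as low control, maximal DAMGO as high control.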
# TRPC6 act – activators of mouse TRPC6 channel. HEK293-TRPC6 membrane potential dye fluorescence; hits give high values. hit rate 0.13% among 310,000. B-score at 10 µM. AID 2550. Q61143;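 active = B-score of the integrated fluorescence ratio above library mean plus 3 SD, and starting fluorescence ratio within library mean plus 5 SD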;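 note: higher score means more depolarization so channel activation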
# * = called active by the depositor; i = inactive. Sampled rows, rich in hits. Any-hit rate of the full collection: about 2.3%.
SMILES,TRPC4 PAM,TRPC6 inh,TRPC4 inh,TRPC4 agonist,TRPC6 act
CC(C)Cc1cc(CN2CCCC(CO)(Cc3cccc(Cl)c3)C2)[nH]n1 (stereo not drawn),i,i,-10*,i,i
CN1CCCN(C(=O)c2c(F)cccc2Cl)CC1,i,i,i,i,i
CN1CCN(S(=O)(=O)c2cc(Cl)c(Cl)cc2Cl)CC1,i,i,i,51*,i
CCN1CCN(c2ccc(S(=O)(=O)N3CCOCC3)cc2NC(=O)/C=C/c2ccc(OC)cc2OC)CC1,i,i,i,101*,i
CSCC[C@H](NC(=O)OC(C)(C)C)C(=O)N/N=C/c1cccc2cccnc12,10*,i,i,i,i
CN(C)CCCOC(=O)c1ccc(Cl)cc1Cl,27*,i,i,i,i
Cc1ccc2[nH]c(C)c(CCN(Cc3cccnc3)C(=S)NC(C)(C)C)c2c1,16*,i,i,i,i
CCN(CC)CCCOc1ccc(Cl)c(Cl)c1,24*,i,i,46*,i
Cc1ccc(S(=O)(=O)Nc2cccc(C(=O)NCC(c3ccco3)N3CCCC3)c2)cc1F (stereo not drawn),i,i,-6*,53*,i
O=C1NCCN(Cc2ccc(Cl)c(F)c2)C1CC(=O)N1CCCCO1 (stereo not drawn),i,i,i,i,i
Cc1cc(C)c2nc(N3CCC(C(=O)NCC4CCCO4)CC3)sc2c1 (stereo not drawn),i,i,i,i,i
Cc1ccccc1N(C(=O)c1snc(C(N)=O)c1N)C(C(=O)NC1CCCCC1)c1ccc(O)cc1 (stereo not drawn),i,i,i,i,i
COc1cc(OC)c(NC(=O)/C=C/C(=O)O)cc1Cl,i,i,i,i,i
Cc1ccc(N2CC(NS(=O)(=O)c3cc(F)ccc3F)CC2=O)cc1C (stereo not drawn),i,i,i,i,i
CCC1CCCCN1S(=O)(=O)c1ccc(C(=O)Nc2nnc(-c3ccccc3Cl)o2)cc1 (stereo not drawn),i,i,i,65*,i
CCOC(=O)c1cnc2c(C)cccc2c1NCCc1ccc(OC)c(OC)c1,i,i,-6*,i,i
Cn1c(CNc2ccc(Cl)cc2)nc2ccccc21,i,i,i,i,i
Cc1ccccc1OCCC(=O)OCC(=O)NC1CCS(=O)(=O)C1 (stereo not drawn),i,i,i,i,i
CN(CCc1ccccc1)C(=O)CCc1nnc(Cc2ccc3c(c2)OCO3)o1,i,i,i,i,i
COc1cc(-c2n[nH]c(=S)n2/N=C/c2cccn2C)cc(OC)c1OC,i,i,i,52*,i
CCC(=O)N1CCc2cc(S(=O)(=O)NCCN3CCCCC3CC)ccc21 (stereo not drawn),i,i,-9*,i,i
CCOc1ccc(CSC(=N)N)cc1,i,i,i,i,i
O=C1C=C(O)CC(c2ccc(Cl)c(Cl)c2)C1 (stereo not drawn),11*,i,i,i,i
O=C(COC(=O)c1ccccn1)Nc1nc(-c2ccccc2)cs1,i,i,-6*,i,i
Cc1n[nH]c(C)c1Cc1c(F)cccc1Cl,i,i,-6*,i,i
SMILES,TRPC4 PAM,TRPC6 inh,TRPC4 inh,TRPC4 agonist,TRPC6 act
CC(=O)OCc1c(C)cc(C)c(/C=C(/C#N)C(N)=O)c1C,i,i,i,i,i
O=C(OCCCCN1C(=O)c2ccccc2C1=O)c1ccc(S(=O)(=O)N2CCCC2)cc1,17*,i,i,i,i
Cc1ccc(C(=O)OC(C)C(=O)c2cc(C)c(C)cc2C)o1 (stereo not drawn),i,i,i,i,i
CN(C)C(CNC(=O)c1ccccc1OCc1ccc(Cl)cc1)c1ccco1 (stereo not drawn),i,i,-7*,i,i
CN(C)c1cccc(C(=O)Nc2nnc(Cc3ccccc3)s2)c1,i,i,i,i,i
COc1cc(OC)cc(C(=O)NC2CCCN(Cc3ccc(Cl)cc3)C2)c1 (stereo not drawn),i,i,i,92*,i
